ChEMBL document CHEMBL4316598, “Synthesis, antiproliferative and apoptosis induction potential activities of novel bis(indolyl)hydrazide-hydrazone derivatives” (Bioorg Med Chem, 2019)
Active and inactive are the calls of the source. No cut-off for these calls is given here.

Columns and labels:
[1] = test system: SCC-25; experiment: Cytotoxicity against human SCC25 cells assessed as reduction in cell viability after 4 hrs by MTT assay; assay type: functional, cell-based
[2] = (§1) Cytotoxicity against human SW680 cells assessed as reduction in cell viability after 4 hrs by MTT assay; assay type: functional, cell-based
[3] = species: Homo sapiens; experiment: as §1; assay type: functional, cell-based
[4] = molecular target: Tyrosine-protein kinase ABL1 (Homo sapiens) (UniProt P00519); experiment: Inhibition of ABL phosphorylation (unknown origin) at 50 uM after 5 to 60 mins by bioluminescence assay
Sequence of Tyrosine-protein kinase ABL1 (Homo sapiens) (P00519 whole entry): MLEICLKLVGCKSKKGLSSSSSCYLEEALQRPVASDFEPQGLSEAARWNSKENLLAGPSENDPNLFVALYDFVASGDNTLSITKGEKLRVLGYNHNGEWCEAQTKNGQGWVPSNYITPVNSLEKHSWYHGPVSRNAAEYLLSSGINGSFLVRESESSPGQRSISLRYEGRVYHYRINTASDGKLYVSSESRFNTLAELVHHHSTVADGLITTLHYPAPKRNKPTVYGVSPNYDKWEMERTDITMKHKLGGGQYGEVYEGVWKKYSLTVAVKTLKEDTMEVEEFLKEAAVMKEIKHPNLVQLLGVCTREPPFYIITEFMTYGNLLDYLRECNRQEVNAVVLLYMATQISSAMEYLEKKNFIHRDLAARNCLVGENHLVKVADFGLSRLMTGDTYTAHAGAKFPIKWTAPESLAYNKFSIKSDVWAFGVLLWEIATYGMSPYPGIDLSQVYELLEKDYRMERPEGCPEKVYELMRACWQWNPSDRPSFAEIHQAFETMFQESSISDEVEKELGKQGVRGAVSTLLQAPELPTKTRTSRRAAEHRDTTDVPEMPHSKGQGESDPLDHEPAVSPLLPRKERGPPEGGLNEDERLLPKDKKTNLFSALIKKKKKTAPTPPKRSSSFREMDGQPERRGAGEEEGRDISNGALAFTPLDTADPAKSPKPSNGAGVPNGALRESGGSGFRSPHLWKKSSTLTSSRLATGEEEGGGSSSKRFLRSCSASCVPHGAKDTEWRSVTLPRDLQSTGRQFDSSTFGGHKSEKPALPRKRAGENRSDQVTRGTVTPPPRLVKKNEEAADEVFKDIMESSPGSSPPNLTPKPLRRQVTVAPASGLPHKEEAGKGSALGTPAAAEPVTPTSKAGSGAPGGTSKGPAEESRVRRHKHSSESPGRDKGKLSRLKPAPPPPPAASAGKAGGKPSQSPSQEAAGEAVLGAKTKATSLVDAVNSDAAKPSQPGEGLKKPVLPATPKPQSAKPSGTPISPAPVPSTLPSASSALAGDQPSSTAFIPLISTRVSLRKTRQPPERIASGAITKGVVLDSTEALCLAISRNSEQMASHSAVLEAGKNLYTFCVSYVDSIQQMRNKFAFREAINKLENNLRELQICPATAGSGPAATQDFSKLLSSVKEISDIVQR
Summary of the method: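 Kinase activity measured with compound at 1, 5, 10 and 50 μM, using a Kinase Reaction Rate Kit. Phosphorylation was followed by bioluminescent monitoring of ATP consumption, with light read at 5 min and 1 h. Staurosporine served as positive control. Data given as % kinase inhibition (% of control activity), from two separate experiments.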

[5] = test system: HeLa; experiment: Induction of apoptosis in human HeLa cells assessed as change in Bcl-2 level at 1 to 3 uM after 24 hrs by Western blot analysis; assay type: functional, cell-based
Summary of the method: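 Western blot: HeLa cells treated 24 h at 37 °C, lysed on ice, protein quantified by BCA. Proteins separated by electrophoresis, transferred to nitrocellulose, blocked 1 h in non-fat milk. Primary antibody (Bcl2) applied overnight at 4 °C, secondary 1 h at 28 °C, detected by enhanced chemiluminescence.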

[6] = test system: FaDu; experiment: Cytotoxicity against human FADU cells assessed as reduction in cell viability after 4 hrs by MTT assay; assay type: functional, cell-based
[7] = test system: HeLa; experiment: Effect on mitochondrial membrane potential in human HeLa cells assessed as shift change at 5 uM after 1 hrs by Rhodamine 123 dye-based fluorescence assay; assay type: functional, cell-based
Summary of the method: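 Mitochondrial potential: HeLa or MCF-7 cells treated with 5 µM (final) for 1, 2, 4 and 8 h. Rhodamine 123 added, cells incubated 30 min at 37 °C, washed with PBS, and analysed by flow cytometry. Fluorescence histogram shift is compared with control.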

[8] = test system: MCF7; experiment: Induction of apoptosis in human MCF7 cells assessed as late apoptotic cells at 1 uM after 16 hrs by annexin-V FITC/propidium iodide staining based flow cytometric analysis relative to control; assay type: functional
Summary of the method: (§2)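 Cells were grown in DMEM with 10% heat-inactivated FBS at 37 °C and 5% CO₂, then plated at 500,000 cells/well in 24-well plates. They were treated from a DMSO stock (DMSO ≤0.1%) for 8, 12 or 16 h. After a PBS wash, cells were resuspended in binding buffer (10 mM HEPES pH 7.4, 2.5 mM CaCl₂, 140 mM NaCl, 0.1% BSA), stained 40 min with FITC-annexin V, then with PI, and run on the flow cytometer immediately. Values are the mean of three independent experiments.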

[9] = test system: MCF7; experiment: Induction of apoptosis in human MCF7 cells assessed as early apoptotic cells at 1 uM after 8 hrs by annexin-V FITC/propidium iodide staining based flow cytometric analysis relative to control; assay type: functional; summary of the method: as §2
[10] = test system: HeLa; experiment: Induction of apoptosis in human HeLa cells assessed as early apoptotic cells at 1 uM after 16 hrs by annexin-V FITC/propidium iodide staining based flow cytometric analysis relative to control; assay type: functional; summary of the method: as §2
[11] = test system: MCF7; experiment: Induction of apoptosis in human MCF7 cells assessed as up-regulation of total p53 level at 5 uM after 12 hrs by sandwich ELISA; assay type: functional, cell-based
Summary of the method: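 Cells were treated at 5 µM for 12, 24 and 48 h. Lysis was in ice-cold lysis buffer with 1 mM PMSF (5 min on ice), followed by three freeze-thaw cycles and a 10 min spin at 4 °C. Acetylated and total p53 were measured in the supernatant by kit sandwich ELISA, read at 450 nm. The control index is sample absorbance divided by that of untreated cells at the same time. Values are mean ± SD of triplicate experiments.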

[12] = test system: MCF7; experiment: Induction of apoptosis in human MCF7 cells assessed as necrotic cells at 1 uM after 8 hrs by annexin-V FITC/propidium iodide staining based flow cytometric analysis relative to control; assay type: functional; summary of the method: as §2

Cn1cc(/C=N\NC(=O)c2cn(C)c3ccc(Br)cc23)c2ccccc21
Activity [1]: Dose-dependent effect
IC50 ([1]; SCC-25, 4 h): 10.1 µM
IC50 [2]: 2.77 µM
Activity [3]: Dose-dependent effect
inhibition [4]: Active
Activity [5]: inactive
Activity [6]: Dose-dependent effect
IC50 [6]: 9.64 µM
Activity [7]: Active
Activity [8]: 58.43%
Activity [9]: 2.26%
Activity [10]: 12.23%
Activity [11]: Active
Activity [12]: 0.33%
